Results collected from several papers.
Compare with care: the assays were run in different laboratories.
Target: Mitogen-activated protein kinase kinase kinase 11 (MAP3K11, Homo sapiens, UniProt Q16584)

`COc1cc2ncnc(Nc3ccc(F)c(Cl)c3)c2cc1OCCCN1CCOCC1` has a remaining signal of 102% (cell-free assay; 0.5 µM).
The inhibition of `CN1CC(Oc2cnc(C#N)cc2-c2ccn3nc(NC(=O)C4CC4)cc3c2)C1` is reported as 5% (enzyme activity, inhibitor; 1 µM).
The remaining signal of `COc1ccc(COc2ccc(Cc3cnc(N)nc3N)cc2OC)cc1` is reported as 101% (cell-free assay; 0.5 µM).
For `Cc1ccc(C(=O)NCc2ccsc2)cc1C#Cc1cn(C(C)C)c2ncnc(N)c12`, the activity vs control was 8% (enzyme activity, inhibitor; 1 µM).
With `N#Cc1ccc(Nc2ccc3[nH]c(=O)[nH]c3c2)c(Cl)c1` the remaining binding was 100% (cell-free assay, competition with immobilised ligand; 1 µM).
`CC/C(=N\NC(=O)NCc1cccc(O)c1)c1ccc(O)c(C)c1O` has an inhibition of 9.4% (enzyme activity, inhibitor; 0.1 µM).
With `Cc1c(C(=O)O)cc(-c2ccc(C3CCNCC3)cc2)c2ccc(-c3ccc(C(F)(F)F)cc3)cc12` the remaining binding was 100% (binding, competition with immobilised ligand; 1 µM).
For `Cc1nn(CC(F)(F)F)cc1Nc1ncc(Br)c(NCCc2cnc[nH]2)n1`, the remaining activity was 60% (enzyme activity, inhibitor, radiometric; 1 µM).
`CC(=O)N1CCC(c2ccc(C(=O)NC(=N)N)cc2C(F)(F)F)CC1` has a remaining binding of 100% (cell-free assay, competition with immobilised ligand; 1 µM).
With `O=C(NCCCNc1nc(Nc2cccc(NC(=O)N3CCCC3)c2)ncc1Br)C1CCC1` the remaining activity was -3% (enzyme activity, inhibitor, radiometric; 1 µM).
For `CCc1ccccc1C(=O)Nc1n[nH]c2c(C)c(F)c(C3C(C#N)=C(C)N(C)C(C)=C3C#N)cc12`, the remaining binding was 88% (cell-free assay, competition with immobilised ligand; 1 µM).
For `Cc1nn(CC(F)(F)F)cc1Nc1ncc(Br)c(NCc2ccc(S(N)(=O)=O)cc2)n1`, the remaining activity was 82% (enzyme activity, inhibitor, radiometric; 1 µM).
The remaining signal of `O=C1NC(=O)c2cc(Nc3ccc(F)cc3)c(Nc3ccc(F)cc3)cc21` is reported as 98.4% (cell-free assay; 0.5 µM).
For `Cc1nn(CC(F)(F)F)cc1Nc1nccc(NCCc2cnc[nH]2)n1`, the remaining activity was 94% (enzyme activity, inhibitor, radiometric; 1 µM).
The remaining signal of `Nc1ncnc2occ(-c3ccc(NC(=O)Nc4cc(C(F)(F)F)ccc4F)cc3)c12` is reported as 2.9% (cell-free assay, inhibitor; 20 µM).
With `O=C(NCCCNc1nc(Nc2cccc(NC(=O)N3CCCC3)c2)ncc1I)c1cccs1` the remaining activity was 1% (enzyme activity, inhibitor, radiometric; 1 µM).
With `O=C1Nc2ccc(Cl)cc2C1=Cc1cc(Cl)c(O)c(Cl)c1` the remaining signal was 60.4% (cell-free assay; 0.5 µM).
For `CN1CCc2cc(Nc3ncc(C4CC4)c(NCCCNC(=O)C4CCC4)n3)ccc2C1`, the remaining activity was 44% (enzyme activity, inhibitor, radiometric; 1 µM).
For `CN(C)c1ncnc(-c2ccc3nc(Nc4cc(CN5CCN(C(=O)CC(F)(F)F)CC5)ccn4)[nH]c3c2)c1Cl`, the remaining binding was 100% (cell-free assay, competition with immobilised ligand; 1 µM).
